Laboratory results taken from publication PMC7113734 (Antiviral Research, 2016).
Where “and” joins values, the source holds several entries; their conditions need not be identical. Equal values may be shown once. Entries after “also recorded” stand apart in the source; their conditions may differ.

Experiments:
tacaribe virus = assay: microbe, parasite or virus in culture; type: cell-based; conditions: Mammarenavirus tacaribeense
rift valley fever virus = assay: microbe, parasite or virus in culture; type: cell-based
[1] = tested on: Venezuelan equine encephalitis virus; type: cell-based
[2] = tested on: respiratory syncytial virus; assay: DMID antiviral screening, RSV; type: cell-based
SARS corona virus = assay: organism not typed; type: cell-based
[3] = Maximum tolerated dose, single oral administration; type: in vivo, Sprague-Dawley rats; conditions: single oral 750, 1000, 1500, 2000 mg/kg; rats
Method in brief: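 Single oral gavage in Sprague-Dawley rats, 8 per group (4 female, 4 male). Doses of 750, 1000, 1500 or 2000 mg/kg given in 5% DMSO/70% PEG400 in water, or 2000 mg/kg in 2% CMC-Na in water. Dose volume 10 mL/kg, or 20 mL/kg at 2000 mg/kg. Four-day observation after dosing: cageside and clinical signs, body weight, food consumption.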

[4] = Fourteen-day repeat dose toxicity study; type: in vivo, Sprague-Dawley rats; conditions: rats
Method in brief: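 Thirty-two Sprague-Dawley rats in four groups of 8, alongside a control article. Daily oral gavage for 14 days at 500, 1000 or 2000 mg/kg, given as suspension in 2% CMC-Na in water. Per group, 4 main animals necropsied Day 15 and 4 recovery animals Day 29. Blood for clinical pathology taken before sacrifice. Endpoints: clinical observations, body weight, food consumption, clinical chemistry, hematology, coagulation, urinalysis, organ weights, gross and microscopic pathology.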

HIVIIIB = assay: Virucidal assay; type: cell-based, HIV-1; conditions: virions treated 20 min, washed, CEM-SS cells
Method in brief: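 Test compound incubated with undiluted HIV-1 IIIB for 20 min at 37 °C. Virus pelleted at 13,800 rpm, 4 °C, 90 min, then washed five times with culture medium. Pellet resuspended in RPMI to the predetermined titer of untreated virus and used to infect CEM-SS cells for 6 days at 37 °C/5% CO2. Infectivity read by XTT cell viability.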

SMILES | EC50 (tacaribe virus) | EC50 (rift valley fever virus) | antiviral activity [1] | antiviral activity [2] | EC50 (SARS corona virus) | toxicity in MTD study [3] | urine observation in repeat dose study ([4]; at the higher doses) | toxicity in repeat dose study ([4]; oral 500, 1000, 2000 mg/kg for 14 consecutive days) | concentration reducing infectivity of HIV virions (virucidal) (HIVIIIB)
NC(=O)CCNC(=O)c1ccccc1S [MDH-1-38, N-(3-amino-3-oxopropyl)-2-mercaptobenzamide] | ~20 µM | ~20 µM | failed to show any activity | failed to show any activity | ~20 µM |  |  |  | 
CCCC(=O)OCSc1ccccc1C(=O)NCCC(N)=O [NS1040, ((2-((3-amino-3-oxopropyl)carbamoyl)phenyl)thio)methyl butyrate] |  |  |  |  |  | did not exhibit any toxicity at any dose | cloudy urine samples were noted for some of the rats | no toxicity observed; also recorded: non-toxic | 50 µM and > 50 µM
